From ChEMBL document CHEMBL4017491, “Phthalazino[1,2-b]quinazolinones as p53 Activators: Cell Cycle Arrest, Apoptotic Response and Bak-Bcl-xl Complex Reorganization in Bladder Cancer Cells” (J Med Chem, 2017)
Activity calls are given as the source filed them. The calls are words filed in the database; no cut-off is given here.

Assays:
[1] = tested on: J82; assay: Cell cycle arrest in human J82 cells assessed as accumulation at S phase at 1 uM after 48 hrs by propidium iodide staining based FACS analysis (reference value: 46.79 %); assay type: functional
Outline: (§1)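 Cells treated with 1−10 μM for 48 h, trypsinized, and fixed in 70% ethanol. Stained with 50 μg/mL propidium iodide and phase distribution analyzed by flow cytometry. Mean ± SD from three independent measurements.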

[2] = tested on: J82; assay: Cell cycle arrest in human J82 cells assessed as accumulation at G2 phase at 1 uM after 48 hrs by propidium iodide staining based FACS analysis (reference value: 10.92 %); assay type: functional; outline: as §1
[3] = tested on: J82; assay: Cell cycle arrest in human J82 cells assessed as accumulation at G1 phase at 5 uM after 48 hrs by propidium iodide staining based FACS analysis (reference value: 42.29 %); assay type: functional; outline: as §1
[4] = tested on: J82; assay: Cell cycle arrest in human J82 cells assessed as accumulation at G2 phase at 5 uM after 48 hrs by propidium iodide staining based FACS analysis (reference value: 10.92 %); assay type: functional; outline: as §1
[5] = biological target: Cellular tumor antigen p53 (Homo sapiens) (UniProt P04637); assay: Activation of p53 in human T24 cells assessed as p53 phosphorylation after 24 hrs by Western blot analysis; assay type: cell-based
Cellular tumor antigen p53 (Homo sapiens), sequence (P04637 whole entry, looked up): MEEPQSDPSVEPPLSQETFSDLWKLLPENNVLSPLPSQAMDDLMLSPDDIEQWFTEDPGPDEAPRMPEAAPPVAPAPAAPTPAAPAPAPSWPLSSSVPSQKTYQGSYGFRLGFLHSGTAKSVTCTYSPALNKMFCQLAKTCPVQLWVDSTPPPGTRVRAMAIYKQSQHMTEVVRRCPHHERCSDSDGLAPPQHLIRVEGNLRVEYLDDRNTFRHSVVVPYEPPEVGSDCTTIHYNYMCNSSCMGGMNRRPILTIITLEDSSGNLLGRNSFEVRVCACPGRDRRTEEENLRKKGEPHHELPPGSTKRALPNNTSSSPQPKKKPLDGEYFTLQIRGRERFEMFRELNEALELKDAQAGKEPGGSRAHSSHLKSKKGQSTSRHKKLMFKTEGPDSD
Outline: (§2)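 T24 cells, 3 × 10^5 per well, grown to 85−95% confluence, then exposed to 0−10 μM for 24 h. Whole-cell extracts in sample buffer run on SDS-polyacrylamide gels and transferred to nitrocellulose. Blots probed with primary antibodies and AP-linked anti-rabbit IgG, detected by ECL. Blots stripped and reprobed for β-actin as loading control.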

[6] = tested on: PC-3; assay: Antiproliferative activity against p53 null human PC3 cells by MTT assay; assay type: functional, cell-based
Outline: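 Cell lines cultured in RPMI 1640 with 10% FBS. Viability read by MTT (5 mg/mL, 4 h at 37 °C), with formazan dissolved in DMSO and absorbance taken at 490 nm. Viability (%) = A490 treated / A490 control × 100. IC50 taken from dose-response curves, from three independent experiments each run in triplicate.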

[7] = tested on: T-24; assay: Antiproliferative activity against human T24 cells harboring scRNA after 48 hrs by MTT assay; assay type: functional, cell-based
Outline: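 T24 cells pre-exposed to p53-siRNA or scrambled RNA for 24 h, then treated with a concentration series for 48 h. Proliferation measured by MTT read at 490 nm, expressed as % of control absorbance.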

[8] = tested on: T-24; assay: Induction of apoptosis in human T24 cells by Annexin V-FITC/propidium iodide based flow cytometric analysis; assay type: functional, cell-based
[9] = tested on: T-24; assay: Induction of apoptosis in human T24 cells assessed as live cells at 1 uM by Annexin V-FITC/propidium iodide based flow cytometric analysis (reference value: 89.5%); assay type: functional
[10] = tested on: T-24; assay: Induction of apoptosis in human T24 cells assessed as increase in bax level up to 10 uM after 24 hrs by Western blot analysis; assay type: functional, cell-based
Outline: (§3)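 T24 cells (3 × 10^5 per well) grown to 85–95% confluence, then exposed 24 h to 0–10 μM. Whole-cell extracts run on SDS-PAGE and blotted to nitrocellulose. Probed with the indicated antibodies and AP-linked anti-rabbit IgG, with ECL detection. Blots stripped and reprobed for β-actin as loading control.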

[11] = tested on: T-24; assay: Induction of apoptosis in human T24 cells assessed as increase in […] level up to 10 uM after 24 hrs by Western blot analysis; assay type: functional, cell-based; outline: as §3
[12] = tested on: T-24; assay: Induction of apoptosis in human T24 cells assessed as apoptotic inducing factor translocation from mitochondria to nucleus at 1 to 10 uM after 48 hrs by Hoechst 33258 staining based fluorescence confocal microscopic analysis; assay type: functional, cell-based
Outline: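 T24 cells on glass slides, treated for 48 h. Fixed in 4% paraformaldehyde, permeabilised with 1% Triton X-100, nuclei stained with Hoechst 33258 (final 0.5 μg/mL). Imaged by confocal fluorescence microscopy.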

[13] = biological target: Cellular tumor antigen p53 (Homo sapiens) (UniProt P04637); assay: Induction of phospho-p53 accumulation in human T24 cells assessed as disruption of Bak-Bcl-xl interaction up to 10 uM by coimmunoprecipitation assay; assay type: cell-based
[14] = tested on: T-24; assay: Antitumor activity against human T24 cells xenografted in BALB/C nude mouse assessed as tumor growth inhibition at 12 mg/kg, ip administered every 2 days for 16 days relative to control; assay type: functional; details: T-24, ip, read-out: TGI
[15] = tested on: T-24; assay: Downregulation of Bak protein expression in human T24 cells at 10 uM after 24 hrs by Western blot method; assay type: functional, cell-based; outline: as §2
[16] = tested on: T-24; assay: Induction of membrane disruption in human T24 cells at 1 to 10 uM after 1 hr by propidium iodide staining based FACS analysis; assay type: functional, cell-based
Outline: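 T24 cells exposed 1 h to 1–10 μM, then trypsinised and washed in PBS. Resuspended in 50 μg/mL propidium iodide in PBS and analysed immediately by flow cytometry with a 488 nm argon laser.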

[17] = tested on: T-24; assay: Effect on cell cycle distribution in human T24 cells assessed as live cells at 1 uM after 1 hr by Annexin V-FITC/propidium iodide staining based FACS analysis (reference value: 98.3%); assay type: functional
[18] = tested on: T-24; assay: Effect on cell cycle distribution in human T24 cells assessed as late necrotic cells at 1 uM after 1 hr by Annexin V-FITC/propidium iodide staining based FACS analysis (reference value: 1.71%); assay type: functional
[19] = tested on: T-24; assay: Effect on cell cycle distribution in human T24 cells assessed as early apoptotic cells at 5 uM after 1 hr by Annexin V-FITC/propidium iodide staining based FACS analysis relative to control; assay type: functional
[20] = tested on: T-24; assay: Effect on cell cycle distribution in human T24 cells assessed as late apoptotic cells at 5 uM after 1 hr by Annexin V-FITC/propidium iodide staining based FACS analysis relative to control; assay type: functional
[21] = tested on: T-24; assay: Effect on cell cycle distribution in human T24 cells assessed as late necrotic cells at 5 uM after 1 hr by Annexin V-FITC/propidium iodide staining based FACS analysis (reference value: 1.71%); assay type: functional
[22] = tested on: T-24; assay: Effect on cell cycle distribution in human T24 cells assessed as live cells at 10 uM after 1 hr by Annexin V-FITC/propidium iodide staining based FACS analysis (reference value: 98.3%); assay type: functional
[23] = tested on: T-24; assay: Effect on p53 protein expression in human T24 cells up to 10 uM after 24 hrs by Western blot analysis; assay type: functional, cell-based; outline: as §3
[24] = tested on: T-24; assay: Induction of apoptosis in human T24 cells assessed as necrotic cells at 1 uM by Annexin V-FITC/propidium iodide based flow cytometric analysis (reference value: 8.53%); assay type: functional
[25] = tested on: T-24; assay: Induction of apoptosis in human T24 cells assessed as early apoptotic cells at 5 uM by Annexin V-FITC/propidium iodide based flow cytometric analysis (reference value: 1.79%); assay type: functional
[26] = tested on: T-24; assay: Induction of apoptosis in human T24 cells assessed as necrotic cells at 5 uM by Annexin V-FITC/propidium iodide based flow cytometric analysis (reference value: 8.53%); assay type: functional
[27] = tested on: T-24; assay: Induction of apoptosis in human T24 cells assessed as activation of caspase-3 at 5 uM by FITC-DEVD-FMK based flow cytometric analysis (reference value: 2.8%)
[28] = tested on: T-24; assay: Induction of apoptosis in human T24 cells assessed as activation of caspase-3 at 10 uM by FITC-DEVD-FMK based flow cytometric analysis (reference value: 2.8%)

CN(C)CCNc1nn2c(=O)c3cc(Br)ccc3nc2c2ccccc12
Activity [1]: 39.51% | Activity [2]: 12% | Activity [3]: 17.78% | Activity [4]: 38.21% | Activity [5]: Dose-dependent effect | Activity [6]: inactive | Activity [7]: Dose-dependent effect | Activity [8]: Dose-dependent effect | Activity [9]: 83.7% | Activity [10]: Active | Activity [11]: Active | Activity [12]: Active | Activity [13]: Active | inhibition in vivo at 12 mg/kg [14]: 54.2% | Activity [15]: Active | Activity [16]: inactive | Activity [17]: 93.5% | Activity [18]: 6.54% | Activity [19]: 0% | Activity [20]: 0% | Activity [21]: 10.6% | Activity [22]: 86.6% | Activity [23]: inactive | Activity [24]: 6.77% | Activity [25]: 26.4% | Activity [26]: 0.661% | Activity [27]: 17.6% | Activity [28]: 50%
